Legend:
[1] = target: T1, Angiotensin-converting enzyme (Oryctolagus cuniculus, UniProt P12822); assay: In vitro inhibition of angiotensin I converting enzyme from rabbit lung; format: tissue-based
T1 sequence (P12822 whole entry): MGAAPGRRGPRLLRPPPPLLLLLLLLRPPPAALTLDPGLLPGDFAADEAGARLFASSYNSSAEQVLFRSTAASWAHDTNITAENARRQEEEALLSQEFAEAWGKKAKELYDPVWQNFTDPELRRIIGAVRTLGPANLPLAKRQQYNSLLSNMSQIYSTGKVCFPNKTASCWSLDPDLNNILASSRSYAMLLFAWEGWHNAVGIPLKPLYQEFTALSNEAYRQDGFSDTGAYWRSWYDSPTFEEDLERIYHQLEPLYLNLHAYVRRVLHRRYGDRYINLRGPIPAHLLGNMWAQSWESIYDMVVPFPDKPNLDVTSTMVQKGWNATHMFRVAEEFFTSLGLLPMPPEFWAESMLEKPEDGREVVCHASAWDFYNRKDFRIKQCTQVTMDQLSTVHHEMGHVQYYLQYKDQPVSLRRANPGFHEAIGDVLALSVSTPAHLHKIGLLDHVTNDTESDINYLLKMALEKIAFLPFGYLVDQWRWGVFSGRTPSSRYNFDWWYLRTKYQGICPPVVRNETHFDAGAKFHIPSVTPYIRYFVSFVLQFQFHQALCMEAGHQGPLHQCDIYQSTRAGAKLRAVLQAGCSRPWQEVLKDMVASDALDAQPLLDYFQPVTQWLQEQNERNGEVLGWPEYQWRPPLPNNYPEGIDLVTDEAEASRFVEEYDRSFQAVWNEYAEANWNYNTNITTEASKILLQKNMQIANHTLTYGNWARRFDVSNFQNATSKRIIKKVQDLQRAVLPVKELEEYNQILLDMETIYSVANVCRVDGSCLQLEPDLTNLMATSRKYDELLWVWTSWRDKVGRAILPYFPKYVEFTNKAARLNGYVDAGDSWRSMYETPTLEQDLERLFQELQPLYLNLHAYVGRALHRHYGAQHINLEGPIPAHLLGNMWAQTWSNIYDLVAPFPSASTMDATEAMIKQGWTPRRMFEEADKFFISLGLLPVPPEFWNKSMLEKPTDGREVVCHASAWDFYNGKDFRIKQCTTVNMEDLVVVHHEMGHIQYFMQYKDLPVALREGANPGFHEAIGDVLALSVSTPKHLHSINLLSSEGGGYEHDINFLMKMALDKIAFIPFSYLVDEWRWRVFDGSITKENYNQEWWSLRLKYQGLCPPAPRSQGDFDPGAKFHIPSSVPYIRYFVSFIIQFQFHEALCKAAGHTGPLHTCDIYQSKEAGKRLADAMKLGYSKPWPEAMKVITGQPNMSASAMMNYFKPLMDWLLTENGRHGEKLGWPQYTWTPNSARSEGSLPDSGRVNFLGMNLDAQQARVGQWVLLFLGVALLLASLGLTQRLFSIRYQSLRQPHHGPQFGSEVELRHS

Rattus norvegicus [2] = assay: Percent inhibitory activity against angiotensin I pressor response 2 hr after peroral administration at dose 10 mg/kg; format: functional; conditions: route oral
Method in brief: (§1)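 Normotensive rats were dosed orally. The angiotensin I pressor response was followed, and the maximum percent inhibition 2 h after administration was reported.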

Rattus norvegicus [3] = assay: Percent inhibitory activity against angiotensin I pressor response 15 min after intravenous administration at dose 1 mg/kg; format: functional; conditions: 0.25 h
Method in brief: (§2)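 Normotensive rats received the test compound intravenously. The angiotensin I pressor response was measured 15 min after dosing and reported as percent inhibition.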

Rattus norvegicus [4] = assay: Percent inhibitory activity against angiotensin I pressor response 15 min after intravenous administration at dose 0.1 mg/kg; format: functional; conditions: 0.25 h; method in brief: as §2
Rattus norvegicus [5] = assay: Percent inhibitory activity against angiotensin I pressor response 2 hr after peroral administration at dose 1 mg/kg; format: functional; conditions: route oral; method in brief: as §1

IC50 [1] [nM]	SMILES	other results
4700	CCOC(=O)[C@@H]1Cc2ccccc2N1C(=O)CC[C@@H](NC(=O)OCc1ccccc1)C(=O)O	–
188	NCCCCC(N)C(=O)N[C@H](CCC(=O)N1c2ccccc2C[C@H]1C(=O)O)C(=O)O (some centres undefined)	–
7	CN(C)CCOC(=O)[C@@H]1Cc2ccccc2N1C(=O)CC[C@@H](NC(=O)OCc1ccccc1)C(=O)O	–
10000	N[C@H](CCC(=O)N1c2ccccc2C[C@H]1C(=O)O)C(=O)O	–
2200	CCOC(=O)[C@@H](CCC(=O)N1c2ccccc2C[C@H]1C(=O)O)NC(=O)c1cccnc1	inhibition in vivo at 10 mg/kg (Rattus norvegicus [2]): 30%; inhibition in vivo at 1 mg/kg (Rattus norvegicus [3]): 100%
300	O=C(O)[C@@H](CCC(=O)N1c2ccccc2C[C@H]1C(=O)O)NCc1ccccc1	–
40	O=C(CCc1ccccc1)N[C@H](CCC(=O)N1c2ccccc2C[C@H]1C(=O)O)C(=O)O	inhibition in vivo at 1 mg/kg (Rattus norvegicus [3]): 76%
61	O=C(NCCCCC(NC(=O)OCc1ccccc1)C(=O)N[C@H](CCC(=O)N1c2ccccc2C[C@H]1C(=O)O)C(=O)O)OCc1ccccc1 (some centres undefined)	–
500	O=C(N[C@@H](CCC(=O)N1c2ccccc2CC1C(=O)O)C(=O)O)OCc1ccccc1 (some centres undefined)	–
14	O=C(N[C@H](CCC(=O)N1Cc2ccccc2C[C@H]1C(=O)O)C(=O)O)OCc1ccccc1	–
10000	O=C(O)[C@@H](CCC(=O)N1c2ccccc2C[C@H]1C(=O)O)N(Cc1ccccc1)C(=O)OCc1ccccc1	–
7	O=C(NC(CCC(=O)N1c2ccccc2C[C@@H]1C(=O)O)C(=O)O)OCc1ccccc1 (some centres undefined)	inhibition in vivo at 0.1 mg/kg (Rattus norvegicus [4]): 70%; inhibition in vivo at 1 mg/kg (Rattus norvegicus [5]): 0%
52	O=C1OCN(C(=O)OCc2ccccc2)[C@@H]1CCC(=O)N1c2ccccc2C[C@H]1C(=O)O	–
40	O=C(O)CN(C(=O)CC[C@@H](NC(=O)OCc1ccccc1)C(=O)O)C1CCCC1	–
29	O=C(O)[C@@H](CCC(=O)N1c2ccccc2C[C@H]1C(=O)O)NS(=O)(=O)Cc1ccccc1	–
95	CC(=O)N[C@H](CCC(=O)N1c2ccccc2C[C@H]1C(=O)O)C(=O)O	–
88	O=C(N[C@H](CCC(=O)N1c2ccccc2CCC1C(=O)O)C(=O)O)OCc1ccccc1 (some centres undefined)	–
24	O=C(N[C@H](CCC(=O)N1c2ccccc2C[C@H]1C(=O)O)C(=O)O)c1cccnc1	inhibition in vivo at 0.1 mg/kg (Rattus norvegicus [4]): 79%; inhibition in vivo at 1 mg/kg (Rattus norvegicus [5]): 0%
44	O=C(Nc1ccccc1)N[C@H](CCC(=O)N1c2ccccc2C[C@H]1C(=O)O)C(=O)O	–
17	O=C(N[C@H](CCC(=O)N1C[C@H]2CCCC[C@H]2C[C@H]1C(=O)O)C(=O)O)OCc1ccccc1	–
21	COc1ccc(N(CC(=O)O)C(=O)CC[C@@H](NC(=O)OCc2ccccc2)C(=O)O)cc1OC	–
160	NC(=O)[C@@H]1Cc2ccccc2N1C(=O)CC[C@@H](NC(=O)OCc1ccccc1)C(=O)O	–
37	CN(C)CCCOC(=O)[C@@H]1Cc2ccccc2N1C(=O)CC[C@@H](NC(=O)OCc1ccccc1)C(=O)O	–
57	O=C(N[C@H](CCC(=O)N1c2ccccc2C[C@H]1C(=O)O)C(=O)O)c1ccccn1	–
350	O=C(N[C@H](CCC(=O)N1c2ccccc2C[C@H]1C(=O)OCc1cccnc1)C(=O)O)OCc1ccccc1	inhibition in vivo at 10 mg/kg (Rattus norvegicus [2]): 15%; inhibition in vivo at 1 mg/kg (Rattus norvegicus [3]): 70%
20	Cc1ccc(S(=O)(=O)N[C@H](CCC(=O)N2c3ccccc3C[C@H]2C(=O)O)C(=O)O)cc1	–
28	O=C(N[C@H](CCC(=O)N1c2ccccc2C[C@H]1C(=O)O)C(=O)O)c1ccccc1	inhibition in vivo at 0.1 mg/kg (Rattus norvegicus [4]): 55%
50	O=C(N[C@H](CCC(=O)N1CCC[C@H]1C(=O)O)C(=O)O)OCc1ccccc1	–
2.7	O=C(N[C@H](CCC(=O)N1[C@H](C(=O)O)C[C@@H]2CCCC[C@@H]21)C(=O)O)OCc1ccccc1	–

Source: ChEMBL document CHEMBL1122837, “Angiotensin converting enzyme inhibitors: N-substituted D-glutamic acid gamma dipeptides” (J Med Chem, 1985)
